# LEDGF integ inh – blocks HIV-1 LEDGF/p75-dependent DNA integration | TR-FRET IN-LEDGF/p75 DNA integration, Eu/Cy5 | inhibition, % at 3.7 µM | actives 0.64% (n = 370,000) | AID 743269;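 active = inhibition above the screen-wide mean plus 3 SD, cut at about 13% in these data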;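 note: signal is the Cy5 over europium emission ratio at 671 and 618 nm; 0% = plate median of compound wells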
# NSD2 HMT inh – inhibitors of human histone methyltransferase NSD2; O96028; NSD2 peptide methylation, AlphaScreen, 120 min; inhibition, % at 12.5 µM; actives 0.54% (n = 310,000); AID 743445; in the data active = inhibition above about 50%
# Casp6 inh – inhibitors of human caspase-6 | P55212 | inhibition, % at 12.5 µM | purified caspase-6, Z-VEID-R110 cleavage fluorescence | actives 0.53% (n = 350,000);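 active = mean inhibition across replicates at least about 35%, with every replicate also reaching that limit, limit read from the data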;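 note: 0% = median of neutral control wells and 100% = no fluorescence left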
# UHRF1 binding – blocks human UHRF1 binding to methylated DNA | UHRF1 binding to methylated oligo, TR-FRET | inhibition, % at 4.4 µM | actives 0.75% (n = 370,000); in the data active = inhibition above about 21%;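 note: UHRF1 SRA domain binding a hemimethylated CpG hairpin DNA probe; 0% = median of test compound wells and 100% = reference inhibitor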
# Target sequence (Q96T88 whole entry, looked up, the tested form may be a part): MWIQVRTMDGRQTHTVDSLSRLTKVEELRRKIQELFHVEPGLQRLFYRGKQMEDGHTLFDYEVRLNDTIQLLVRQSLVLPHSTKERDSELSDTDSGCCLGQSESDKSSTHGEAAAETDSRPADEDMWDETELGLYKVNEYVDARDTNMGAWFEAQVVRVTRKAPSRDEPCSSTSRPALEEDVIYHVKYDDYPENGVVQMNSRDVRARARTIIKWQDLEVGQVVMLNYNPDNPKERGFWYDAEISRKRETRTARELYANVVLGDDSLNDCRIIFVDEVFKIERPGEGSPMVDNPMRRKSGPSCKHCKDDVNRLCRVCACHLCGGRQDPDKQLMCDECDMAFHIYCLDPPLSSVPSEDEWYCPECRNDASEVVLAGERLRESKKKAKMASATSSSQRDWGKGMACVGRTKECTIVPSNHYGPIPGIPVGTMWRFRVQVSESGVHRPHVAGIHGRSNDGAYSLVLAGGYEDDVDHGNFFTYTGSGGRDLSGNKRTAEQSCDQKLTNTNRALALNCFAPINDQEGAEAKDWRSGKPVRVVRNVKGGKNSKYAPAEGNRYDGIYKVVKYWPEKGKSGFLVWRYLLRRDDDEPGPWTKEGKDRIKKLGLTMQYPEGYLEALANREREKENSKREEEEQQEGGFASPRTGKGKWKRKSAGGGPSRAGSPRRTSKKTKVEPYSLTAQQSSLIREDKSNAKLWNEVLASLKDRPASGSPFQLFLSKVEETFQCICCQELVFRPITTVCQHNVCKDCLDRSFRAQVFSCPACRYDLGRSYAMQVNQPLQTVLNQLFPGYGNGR
# TDP2 inh – TDP2 (human) inhibition, absorbance primary screen; recombinant TDP2, T5PNP hydrolysis, p-nitrophenol absorbance 415 nm; O95551; actives 0.34% (n = 370,000); inhibition, % at 12.8 µM;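 active = inhibition above the mean of all tested compounds plus 3 SD, set per campaign, cut at about 25% in these data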;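 note: 0% = DMSO with enzyme and 100% = buffer with substrate but no TDP2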
#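 Incubation: 2 h at 37 °C; Test system: recombinant human TDP2; Quantity: enzyme 120 nM; Read-out basis: percent inhibition; Medium: 50 mM Tris-HCl pH 7.5 with Mg2+, KCl, DTT, BSA; Repeats: single replicate; Compound: 12.8 µM single point, 1% DMSO; Signal: epi absorbance; Reagent: 5 mM T5PNP chromogenic substrate; Benchmarks: no-enzyme high, DMSO-plus-enzyme low.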
# MBD2 inh – MBD2-methylated oligo binding inhibition | Q9UBB5 | TR-FRET, MBD2 binding to methylated oligonucleotide | inhibition, % at 4.4 µM | actives 0.31% (n = 370,000) | AID 686964; in the data active = inhibition above about 13%
# * hit, by the source's call; nt = not tested or not shown. The list is not random: actives were taken first. Their share in the collection is about 1.8%.
SMILES,LEDGF integ inh,NSD2 HMT inh,Casp6 inh,UHRF1 binding,TDP2 inh,MBD2 inh
COc1cc(C2=NOC(C(=O)Nc3c(C)n(C)n(-c4ccccc4)c3=O)C2)cc(OC)c1OC (centres undefined),3,-2,2,24*,15,13
O=C(O)CN1C(=O)/C(=C\c2cccc(OCc3ccc(Cl)cc3Cl)c2)SC1=S,6,34,60*,-5,20,-11
Cc1nc2sc(C(c3ccco3)N3CCN(c4ccccc4F)CC3)c(O)n2n1 (centres undefined),1,3,nt,-4,0,-4
O=C(C[C@H]1CC[C@H](NC(=O)c2ccc3c(c2)OCO3)[C@@H](CO)O1)NC1Cc2ccccc2C1,nt,nt,-2,nt,nt,nt
CCOc1ccccc1C(=O)NCC(=O)NNC(=O)c1cccs1,2,-1,0,21*,-7,-1
O=C(NCC[C@@H]1CC[C@H](NC(=O)C2CCCC2)[C@@H](CO)O1)c1ccc(F)cc1,nt,nt,-1,nt,nt,nt
CC(=O)c1c(O)cc(C)n(-c2ccc(F)cc2)c1=O,1,-3,2,3,-3,-1
C[C@H]1CN([C@@H](C)CO)C(=O)c2cc(NC(=O)c3ccncc3)ccc2O[C@H]1CN(C)C(=O)Nc1cccc2ccccc12,nt,nt,0,nt,nt,nt
CC(C)C[C@H]1COCn2nncc2CC[C@H](Cc2ccccc2)C(=O)N1,nt,nt,6,nt,nt,nt
O=C(CC1CCCC1)NNC(=O)c1ccccc1O,-5,-2,-8,36*,7,4
O=C(c1ccco1)[C@@H]1[C@@H]2C(=O)N(c3ccccc3)C(=O)[C@@H]2C2c3ccccc3C=CN21 (some centres undefined),12,nt,nt,-5,43*,-7
O=C(/C=C/c1cccc([N+](=O)[O-])c1)NCCc1ccc(F)cc1,0,-2,nt,38*,4,-1
COc1ccc2c(c1)NC1(O)c3ccccc3C(=O)C21O (centres undefined),0,0,nt,-2,-14,2
COc1cc(CNc2ccc(N3CCOCC3)cc2)cc(Br)c1OC,13,14,nt,7,-8,-2
Cc1cc(C)c2nc(SCC(=O)NCCN3C(=O)CSC3=O)cc(C)c2c1,-2,-5,1,0,6,-1
COCC(=O)N(C)C[C@@H]1Oc2ncc(C#CC(C)(C)O)cc2C(=O)N([C@H](C)CO)C[C@@H]1C,nt,nt,-2,nt,nt,nt
Clc1ccc(N2CCN(Cc3c[nH]c4ncccc34)CC2)cc1,-1,nt,4,23*,-5,-3
C[C@H](CO)N1C[C@H](C)[C@@H](CN(C)C)Oc2ccc(NC(=O)CCN3CCOCC3)cc2C1=O,nt,nt,1,nt,nt,nt
CSC1=N/C(=C\c2ccc(C)s2)C(=O)S1,0,1,nt,3,-8,4
CCOC(=O)C1C(c2cccc(F)c2)NC(=S)NC1(O)C(F)(F)F (centres undefined),0,-1,nt,29*,1,1
NS(=O)(=O)c1ccc(NC(=O)C2Cc3ccccc3CN2C(=O)c2ccco2)cc1 (centres undefined),5,7,45*,6,3,-3
C[C@@H]1CN([C@@H](C)CO)C(=O)c2cccc(NS(C)(=O)=O)c2O[C@@H]1CN(C)Cc1ccc2c(c1)OCO2,nt,nt,3,nt,nt,nt
Cc1[nH]ncc1Nc1ccccc1C(C)C,-3,nt,1,-2,3,-1
Cn1c(C(=O)N2CCCC(Nc3ccc(F)cc3)C2)cc2ccccc21 (centres undefined),1,6,41*,-2,8,-2
COC(=O)C1=C(C)NC(=S)NC1c1ccc(-c2ccccc2C(=O)OC)o1 (centres undefined),1,5,7,22*,-4,4
Cc1[nH]n(S(=O)(=O)c2ccccc2)c(=O)c1N=Nc1cccc(Cl)c1,-6,0,1,34*,-15,5
COC(=O)CSc1nn(-c2ccc(F)cc2)c(=S)s1,-2,-3,-3,21*,-8,6
C/C=C/c1ccc([C@H]2[C@@H](CO)N(S(C)(=O)=O)[C@H]2CNC(C)C)cc1,nt,nt,1,nt,nt,nt
Cc1ccc(S(=O)(=O)Nc2cccc3c2O[C@@H](CN(C)CC2CC2)[C@H](C)CN([C@H](C)CO)C3=O)cc1,nt,nt,0,nt,nt,nt

# Source: PubChem
